Assay results taken from ChEMBL document CHEMBL3244174, “Synthesis and biological activity of some new furan quaternary salts” (J Med Chem, 1977).

Key:
Candida albicans = assay: Antifungal activity against Candida albicans SKF 2270 assessed as growth inhibition by agar dilution method; assay type: functional
Cryptococcus neoformans = assay: Antifungal activity against Cryptococcus neoformans 103 assessed as growth inhibition by agar dilution method; assay type: functional
[1] = system: Trichophyton mentagrophytes; assay: Antifungal activity against Trichophyton mentagrophytes A-280 USPHS assessed as growth inhibition by agar dilution method; assay type: functional
Trichophyton rubrum = assay: Antifungal activity against Trichophyton rubrum 252 CSTM assessed as growth inhibition by agar dilution method; assay type: functional
Microsporum canis = assay: Antifungal activity against Microsporum canis VM-200 USPHS assessed as growth inhibition by agar dilution method; assay type: functional
Nannizzia gypsea = assay: Antifungal activity against Microsporum gypseum 153 CSTM assessed as growth inhibition by agar dilution method; assay type: functional
Histoplasma capsulatum = assay: Antifungal activity against Histoplasma capsulatum RNSH Hi-70 1/2 assessed as growth inhibition by agar dilution method; assay type: functional
Staphylococcus aureus = assay: Antibacterial activity against Staphylococcus aureus ATCC 6538 assessed as growth inhibition after 24 hrs by dilution tube method; assay type: functional; details: ATCC 6538, 24 h
In short: (§1)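 Broth tube dilution in Tryptone Soya Broth, duplicate tubes at each concentration. MIC (μg/ml) was the highest dilution preventing visible growth. Nitrofurantoin run under the same conditions.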

Enterococcus faecalis = assay: Antibacterial activity against Streptococcus faecalis ATCC 10541 assessed as growth inhibition after 24 hrs by dilution tube method; assay type: functional; details: ATCC 10541, 24 h; in short: as §1
Pseudomonas aeruginosa = assay: Antibacterial activity against Pseudomonas aeruginosa ATCC 10145 assessed as growth inhibition after 24 hrs by dilution tube method; assay type: functional; details: ATCC 10145, 24 h; in short: as §1
Klebsiella pneumoniae = assay: Antibacterial activity against Klebsiella pneumoniae ATCC 10031 assessed as growth inhibition after 24 hrs by dilution tube method; assay type: functional; details: ATCC 10031, 24 h; in short: as §1
Salmonella typhi = assay: Antibacterial activity against Salmonella typhi 115 assessed as growth inhibition after 24 hrs by dilution tube method; assay type: functional, Salmonella enterica subsp. enterica serovar Typhi; details: Salmonella enterica, 115, 24 h
In short: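 Dilution tube method in Tryptone Soya Broth; MIC (μg/ml) taken as highest dilution preventing visible growth; duplicates at every concentration; nitrofurantoin reference run under same conditions.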

[2] = system: Agrobacterium tumefaciens; assay: Antibacterial activity against Agrobacterium tumefaciens NRRL B-36 assessed as growth inhibition after 24 hrs by dilution tube method; assay type: functional; details: NRRL B-36, 24 h; in short: as §1
Escherichia coli = assay: Antibacterial activity against Escherichia coli 114 assessed as growth inhibition after 24 hrs by dilution tube method; assay type: functional; details: Escherichia coli, 114, 24 h; in short: as §1
[3] = system: Mycobacterium tuberculosis; assay: Antibacterial activity against Mycobacterium tuberculosis H37Rv assessed as growth inhibition by serial dilution method; assay type: functional
In short: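 M. tuberculosis H37Rv maintained on Lowenstein–Jensen medium; tested in Youman's medium by serial dilution.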

Row | Compound | MIC (Candida albicans) | MIC (Cryptococcus neoformans) | MIC [1] | MIC (Trichophyton rubrum) | MIC (Microsporum canis) | MIC (Nannizzia gypsea) | MIC (Histoplasma capsulatum) | MIC (Staphylococcus aureus) | MIC (Enterococcus faecalis) | MIC (Pseudomonas aeruginosa) | MIC (Klebsiella pneumoniae) | MIC (Salmonella typhi) | MIC [2] | MIC (Escherichia coli) | MIC [3]
1 | C[N+](C)(CCCOc1c(Br)cc(Br)cc1Br)Cc1ccc(Br)o1.[Br-] | > 200 µg/mL | 50 µg/mL | > 200 µg/mL | > 200 µg/mL | > 200 µg/mL | > 200 µg/mL | > 200 µg/mL | 10 µg/mL | 25 µg/mL | 4 µg/mL | 7.5 µg/mL | 100 µg/mL | 50 µg/mL | > 200 µg/mL | 10 µg/mL
2 | C[N+](C)(CCCCCCCCCCOc1c(Br)cc(Br)cc1Br)Cc1ccc(Br)o1.[Br-] | > 200 µg/mL | 4 µg/mL | > 200 µg/mL | > 200 µg/mL | > 200 µg/mL | > 200 µg/mL | > 200 µg/mL | 10 µg/mL | 4 µg/mL | 2 µg/mL | 3 µg/mL | > 200 µg/mL | 7.5 µg/mL | > 200 µg/mL | 50 µg/mL
3 | Cc1cc(OCCCCCCCCCCCCCC[N+](C)(C)Cc2ccc(Br)o2)c(C(C)C)cc1Cl.Cc1ccc(S(=O)(=O)[O-])cc1 | > 200 µg/mL | > 200 µg/mL | > 200 µg/mL | > 200 µg/mL | > 200 µg/mL | > 200 µg/mL | > 200 µg/mL | > 200 µg/mL | > 200 µg/mL | 200 µg/mL | 200 µg/mL | > 200 µg/mL | > 200 µg/mL | > 200 µg/mL | > 200 µg/mL
4 | Cc1cc(OCCCCCCCCCC[N+](C)(C)Cc2ccc([N+](=O)[O-])o2)c(C(C)C)cc1Cl.Cc1ccc(S(=O)(=O)[O-])cc1 | > 200 µg/mL | 100 µg/mL | 200 µg/mL | > 200 µg/mL | > 200 µg/mL | > 200 µg/mL | > 200 µg/mL | 200 µg/mL | 100 µg/mL | 50 µg/mL | 200 µg/mL | > 200 µg/mL | – | > 200 µg/mL | 25 µg/mL
5 | Cc1cc(OCCC[N+](C)(C)Cc2ccc(Br)o2)c(C(C)C)cc1Cl.[Br-] | > 200 µg/mL | 50 µg/mL | > 200 µg/mL | 100 µg/mL | 100 µg/mL | > 200 µg/mL | 100 µg/mL | 10 µg/mL | 10 µg/mL | 4 µg/mL | 7.5 µg/mL | 100 µg/mL | 25 µg/mL | > 200 µg/mL | 10 µg/mL
6 | Cc1cc(OCCCCCCCCCCCC[N+](C)(C)Cc2ccc(Br)o2)c(C(C)C)cc1Cl.Cc1ccc(S(=O)(=O)[O-])cc1 | > 200 µg/mL | > 200 µg/mL | > 200 µg/mL | > 200 µg/mL | > 200 µg/mL | > 200 µg/mL | > 200 µg/mL | 200 µg/mL | > 200 µg/mL | 50 µg/mL | 200 µg/mL | > 200 µg/mL | > 200 µg/mL | > 200 µg/mL | 200 µg/mL
7 | C[N+](C)(CCCCOc1c(Br)cc(Br)cc1Br)Cc1ccc([N+](=O)[O-])o1.[Br-] | > 200 µg/mL | 50 µg/mL | > 200 µg/mL | > 200 µg/mL | > 200 µg/mL | > 200 µg/mL | 50 µg/mL | 25 µg/mL | 50 µg/mL | 8 µg/mL | 10 µg/mL | > 200 µg/mL | 50 µg/mL | > 200 µg/mL | 25 µg/mL
8 | Cc1cc(OCCCCCCCC[N+](C)(C)Cc2ccc([N+](=O)[O-])o2)c(C(C)C)cc1Cl.[Br-] | > 200 µg/mL | 4 µg/mL | > 200 µg/mL | > 200 µg/mL | > 200 µg/mL | > 200 µg/mL | > 200 µg/mL | 2 µg/mL | 3 µg/mL | 1 µg/mL | 2 µg/mL | > 200 µg/mL | 4 µg/mL | > 200 µg/mL | 7.5 µg/mL
9 | Cc1ccc(C[N+](C)(C)CCCCCCOc2c(Br)cc(Br)cc2Br)o1.[Br-] | > 200 µg/mL | 10 µg/mL | > 200 µg/mL | > 200 µg/mL | > 200 µg/mL | > 200 µg/mL | 75 µg/mL | 5 µg/mL | 7.5 µg/mL | 2.5 µg/mL | 5 µg/mL | 75 µg/mL | 25 µg/mL | > 200 µg/mL | 10 µg/mL
10 | C[N+](C)(CCCCCCCCCCCCOc1c(Br)cc(Br)cc1Br)Cc1ccc([N+](=O)[O-])o1.[Br-] | > 200 µg/mL | 200 µg/mL | > 200 µg/mL | > 200 µg/mL | > 200 µg/mL | – | > 200 µg/mL | 200 µg/mL | 200 µg/mL | 50 µg/mL | 200 µg/mL | > 200 µg/mL | > 200 µg/mL | – | 100 µg/mL
11 | Cc1cc(OCCC[N+](C)(C)Cc2ccc([N+](=O)[O-])o2)c(C(C)C)cc1Cl.[Br-] | > 200 µg/mL | > 200 µg/mL | > 200 µg/mL | > 200 µg/mL | > 200 µg/mL | > 200 µg/mL | > 200 µg/mL | 25 µg/mL | 25 µg/mL | 2 µg/mL | 5 µg/mL | 100 µg/mL | 25 µg/mL | > 200 µg/mL | > 200 µg/mL
12 | Cc1cc(OCCCCCCCC[N+](C)(C)Cc2ccc(Br)o2)c(C(C)C)cc1Cl.Cc1ccc(S(=O)(=O)[O-])cc1 | > 200 µg/mL | 50 µg/mL | 200 µg/mL | 200 µg/mL | 100 µg/mL | 200 µg/mL | > 200 µg/mL | 100 µg/mL | 100 µg/mL | 25 µg/mL | 100 µg/mL | > 200 µg/mL | 100 µg/mL | > 200 µg/mL | 25 µg/mL
13 | C[N+](C)(CCCCCCCCCCOc1c(Br)cc(Br)cc1Br)Cc1ccc([N+](=O)[O-])o1.[Br-] | > 200 µg/mL | 4 µg/mL | – | > 200 µg/mL | > 200 µg/mL | > 200 µg/mL | > 200 µg/mL | 2 µg/mL | 4 µg/mL | 3 µg/mL | 4 µg/mL | > 200 µg/mL | 10 µg/mL | > 200 µg/mL | 7.5 µg/mL
14 | C[N+](C)(CCCCCCCOc1c(Br)cc(Br)cc1Br)Cc1ccc(Br)o1.[Br-] | > 200 µg/mL | 5 µg/mL | > 200 µg/mL | > 200 µg/mL | > 200 µg/mL | > 200 µg/mL | > 200 µg/mL | 3 µg/mL | 4 µg/mL | 2 µg/mL | 2 µg/mL | > 200 µg/mL | 7.5 µg/mL | > 200 µg/mL | 25 µg/mL
15 | Cc1cc(OCCCCCC[N+](C)(C)Cc2ccc([N+](=O)[O-])o2)c(C(C)C)cc1Cl.[Br-] | > 200 µg/mL | 25 µg/mL | > 200 µg/mL | 200 µg/mL | 100 µg/mL | > 200 µg/mL | > 200 µg/mL | > 200 µg/mL | > 200 µg/mL | > 200 µg/mL | > 200 µg/mL | > 200 µg/mL | > 200 µg/mL | > 200 µg/mL | –
16 | C[N+](C)(CCCCCOc1ccc(Cl)cc1)Cc1ccc(Br)o1.[Br-] | > 200 µg/mL | > 200 µg/mL | > 200 µg/mL | > 200 µg/mL | 100 µg/mL | > 200 µg/mL | > 200 µg/mL | 50 µg/mL | 100 µg/mL | 25 µg/mL | 50 µg/mL | > 200 µg/mL | > 200 µg/mL | > 200 µg/mL | –
